According to PubChem BioAssay AID624466 (The Scripps Research Institute Molecular Screening Center, 2012):
Out of some 360,000 compounds screened, about 5,400 (1.5%) were called active. The sample holds actives, similar compounds and a random draw of the others, so the mix is not that of the screen.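 How the source made its calls: active means inhibition above a per-plate cutoff, the mean inhibition of test compounds on that plate plus 3 SD (cut at about 49% in these data); inactive means the rest.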

Each compound was assayed against Trace amine-associated receptor 1 (Homo sapiens) (UniProt Q96RJ0) (assay: blockers of beta-PEA-driven TAAR1 calcium signal – Fluo-8 calcium fluorescence, CHO RD-HGA16 cells, primary screen (AID 624466;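 further: 0% = DMSO plus EC80 beta-PEA response and 100% = DMSO alone without agonist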)). Settings: CHO RD-HGA16 TAAR1, Fluo-8 calcium fluorescence, antagonist; at 3 µM; stronger effect = higher value.
Chain of Trace amine-associated receptor 1 (Homo sapiens) (Q96RJ0 whole entry, looked up): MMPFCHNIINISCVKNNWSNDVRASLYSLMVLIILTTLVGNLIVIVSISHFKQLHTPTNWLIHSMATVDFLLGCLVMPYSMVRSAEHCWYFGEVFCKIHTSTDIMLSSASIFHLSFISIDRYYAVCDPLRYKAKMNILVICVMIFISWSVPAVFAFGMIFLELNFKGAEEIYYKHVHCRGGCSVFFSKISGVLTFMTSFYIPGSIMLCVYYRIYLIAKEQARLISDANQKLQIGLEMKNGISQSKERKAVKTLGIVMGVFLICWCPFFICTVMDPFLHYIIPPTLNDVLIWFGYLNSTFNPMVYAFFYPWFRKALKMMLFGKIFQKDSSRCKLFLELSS
How it was run: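 Test system: CHO RD-HGA16 cells bearing hTAAR1 | Reagent: β-PEA, EC80 | Compound dosing: 3 µM, single point | Schedule: Dye loading 75 min at 37 °C, then 30 min room temperature | Signal: Calcium fluorescence with Fluo-8 | Evaluation: Percent inhibition of PEA-evoked calcium signal, max/basal emission ratio | Control set: DMSO-only wells and EC80 β-PEA-stimulated wells | Repeats: Singlicate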

Structure (SMILES) | inhibition
COc1ccc(OCCNC(=O)c2cc(C3CC3)nc3c2cnn3C(C)C)cc1 | 48.8% (active)
CCOC(=O)CCCNC(=O)COC(=O)c1cc(Br)c(Br)s1 | -4.99% (inactive)
CC(=O)Nc1ccc(OCCC[n+]2cccc(C(=O)[O-])c2)cc1 | 10.6% (inactive)
CS(=O)(=O)Nc1cccc(C2=NN(C(=O)c3cccc(F)c3)C(c3cccs3)C2)c1 (stereo unspecified) | 62.3% (active)
O=C(NCc1ccccc1)[C@H]1CCCN1C(=O)[C@@H]1CCCN1C(=O)c1ccc(Cl)cc1Cl | -4.49% (inactive)
COc1cc(/C=C/C(=O)Nc2ccc(OC)c(S(=O)(=O)N3CCOCC3)c2)ccc1OCC#N | 14.8% (inactive)
S=C(NCc1ccco1)Nc1ccc2c(c1)OCCO2 | -13.5% (inactive)
O=C1c2ccccc2C(=O)N1CCC#Cc1ccc2cc(C3(O)CCCCC3)oc(=O)c2c1 | 75.1% (active)
Cn1c2ccccc2c(=O)c2c(=O)n(Cc3ccco3)c(COc3ccccc3)nc21 | 62.5% (active)
Cc1cc(S(=O)(=O)N2CCOCC2)ccc1OCC(=O)Nc1cccc(C(F)(F)F)c1 | 30.6% (inactive)
COC(=O)C1=C(C)N(Cc2ccc(C(F)(F)F)cc2)C(=NCc2ccc(C(F)(F)F)cc2)NC1c1cccc(Cl)c1 (stereo unspecified) | 12.3% (inactive)
COc1cc(C(=O)OC(C)C(=O)NCC2CCCCC2)cc(NC(=O)c2ccco2)c1OC (stereo unspecified) | -4.96% (inactive)
CSc1ccc(/C=N/NC(=O)c2cccc(Cl)c2)cc1 | 8.63% (inactive)
CC(=O)c1ccccc1OCc1ccc(C(=O)c2ccccc2)cc1 | 71.8% (active)
COC(=O)[C@]12C[C@H](CC(=O)N3CCN(C(=O)C4CC4)CC3)C(=O)N(Cc3ccc4c(c3)OCO4)C1=C[C@H](C(C)(C)C)O[C@@H]2C | 1.35% (inactive)
COc1cccc(NC(=O)[C@H](Cc2c[nH]c3ccccc23)NC(=O)[C@@H]2Cc3ccccc3CN2)c1 | 49.5% (active)
C#CCOc1ccc(/C=C2/C(=O)ON=C2C)cc1OCC | 12.6% (inactive)
NC(=O)COc1ccc(/C=N/NC(=O)C2CCCN2S(=O)(=O)c2ccc(Cl)cc2)cc1 (stereo unspecified) | 15.8% (inactive)
O=C1C=C(c2ccc(Cl)cc2)C(=O)N1Nc1ccccc1 | 74.6% (active)
O=C(NCCCN1CCOCC1)c1cn(-c2ccccc2)nc1-c1ccc(F)cc1 | 3.41% (inactive)
COC(=O)C1=C(C)N(Cc2cccc(C(F)(F)F)c2)C(=NCc2cccc(C(F)(F)F)c2)NC1c1ccccc1C(F)(F)F (stereo unspecified) | -30.9% (inactive)
Cc1ccc(S(=O)(=O)N2[C@@H](Cc3ccccc3)CO[C@H]2CC(=O)OCc2ccccc2)cc1 | 22.8% (inactive)

Structure (SMILES) | inhibition
COC(=O)C[C@@H]1C=C[C@@H](NC(=O)c2ccc3c(c2)OCO3)[C@@H](CO)O1 | 8.18% (inactive)
COc1ccc(CNS(=O)(=O)c2cc(Br)ccc2Br)cc1 | -2.96% (inactive)
Cc1ccnc(N2C(=O)c3ccccc3C2Nc2ccc3c(c2)OCCO3)c1 (stereo unspecified) | -4.03% (inactive)
COC(=O)C1=C(C)N(Cc2ccccc2C(F)(F)F)C(=NCC2CC2)NC1c1cccc(Cl)c1 (stereo unspecified) | 1.62% (inactive)
CN1/C(=C\C(=O)c2oc3ccccc3c2N)C(C)(C)c2ccccc21 | 51.5% (active)
N#Cc1cccc(C(=O)NCC2CCN(C(=O)C(=O)c3cc4ccccc4o3)CC2)c1 | -5.41% (inactive)
CCCCCCN1CCN(C2CN(Cc3cn(Cc4ccc(F)cc4)nn3)S(=O)(=O)C2)CC1 (stereo unspecified) | -26.8% (inactive)
COc1cc(OC)c2c(c1)OC(=O)CC2c1cc(OC)c(OC)c(OC)c1 (stereo unspecified) | -6.82% (inactive)
c1ccc(C(=NNc2nc3ccccc3s2)c2ccccn2)cc1 | 53.9% (active)
Cc1cc(OCCOc2cccc3cccnc23)c(C)cc1Cl | -4.44% (inactive)
COC(=O)c1ccc(C23CC4(C2)[C@H](CN(Cc2cccnc2)[C@@H]4c2ccccc2)C3c2ccc(Cl)nc2)cc1 (stereo partly specified) | 34.6% (inactive)
CCC(c1nnnn1Cc1ccco1)N(CCc1ccccc1)Cc1cc2ccc(OC)cc2[nH]c1=O (stereo unspecified) | 85.2% (active)
Cc1cccc(C)c1NC(=O)C(c1cccc2ccccc12)n1c(=O)c(-c2ccco2)nc2ccccc21 (stereo unspecified) | -9.07% (inactive)
CC(=O)Nc1ccc(N2CCOCC2)c(C(=O)Nc2cccc(C)c2)c1 | -5.97% (inactive)
COc1ccc(CNC(=O)CN2C(=O)c3ccccc3S2(=O)=O)cc1 | 17.9% (inactive)
Cc1ccc(S(=O)(=O)CC(=O)NC(C)c2ccccc2)cc1 (stereo unspecified) | -14.5% (inactive)
CC(C)OCCCNc1ncnc2c1[nH]c1ccc(F)cc12 | 51.5% (active)
CC(C)CNc1cccc2c1S(=O)(=O)N[C@H](C)CO2 | 9.62% (inactive)
COC(=O)N1Cc2ccnnc2CC1c1ccccc1Br (stereo unspecified) | -6.91% (inactive)
CC(C)(C)n1nc2c(c1NC(=O)c1ccc(S(=O)(=O)N3CCCC3)cc1)CS(=O)C2 (stereo unspecified) | 4.79% (inactive)
Cc1ccccc1NC(=O)Cc1nc(COC(=O)C(C)(C)Oc2ccc(Cl)cc2)cs1 | 64.8% (active)
O=C1NC[C@H](CCCCN2C[C@H](Cc3ccccc3)N(Cc3ccccc3)C(=O)C2=O)N(CCc2ccc(O)cc2)C1=O | -9.2% (inactive)

Structure (SMILES) | inhibition
COc1ccc(OCC(O)CNC(=O)Nc2ccc(Cl)cc2)cc1 (stereo unspecified) | 12.9% (inactive)
Cc1ccc(Cn2cc(CN3CC(N4CCN(C)CC4)CS3(=O)=O)nn2)cc1 (stereo unspecified) | -10.1% (inactive)
CCc1nc2oc3ccccc3c(=O)c2c(=O)n1Cc1ccc(OC)cc1 | 3.24% (inactive)
CCCCN(C(=O)c1cccc(N2C(=O)c3ccccc3C2=O)c1)c1c(N)n(CCCC)c(=O)[nH]c1=O | 5.52% (inactive)
CC(C)(C)c1ccc(CN2C(=O)c3ccccc3S2(=O)=O)cc1 | 8.91% (inactive)
CCN(CC)CCN(C)C(c1ccnc2ccccc12)c1nnnn1-c1ccc2c(c1)OCCO2 (stereo unspecified) | 4.47% (inactive)
CC(=O)Oc1ccc(Cn2c(C)c(C(=O)NCc3ccc(C#N)cc3)sc2=O)cc1 | 85.1% (active)
Cc1ccc(NC(=O)CN(C)C(=O)Cn2nnc(-c3ccccc3)n2)cc1 | -1.85% (inactive)
COC(=O)c1ccc2nc(-c3ccccc3)c(Cc3ccc(OC)cc3C)n2c1 | 3.43% (inactive)
CCc1cccc2c3c([nH]c12)C(CC)(CC(=O)O)OCC3 (stereo unspecified) | -11.8% (inactive)
C[C@@H](CN1C2=NC[C@@H](Cc3ccccc3)N2C[C@H]1Cc1ccc(O)cc1)NC(=O)CCC1CCCCC1 | -6.17% (inactive)
Cc1nc2c(OCc3ccc(Cl)cc3Cl)cccn2c1N(C)CC1CC1 | 16.7% (inactive)
O=C(NCc1ccccc1)C(c1ccc(F)cc1)N1CCN(C(=O)C2CCCO2)CC1 (stereo unspecified) | -21.5% (inactive)
COc1ccc(CNC(=O)[C@H](Cc2c[nH]c3ccccc23)NC(C)=O)cc1OC | -1.22% (inactive)
CCCNC(=S)N1CCCC(c2nc3ccccc3[nH]2)C1 (stereo unspecified) | 1.96% (inactive)
CCOc1ccc(-c2cc(C(=O)N/N=C/c3ccc(O)cc3)c3ccccc3n2)cc1 | 0.39% (inactive)
COc1ccc(CCNc2ncnc3nc[nH]c23)cc1OC | 42.1% (inactive)
CN[C@H]1C[C@H]2c3cc(Oc4ccccc4C)ccc3CCN2C(=O)[C@H]1[C@H](C)O | 0.22% (inactive)
CCN(CCCNC(=O)c1ccc2c(c1)NC(=O)CN2C)c1cccc(C)c1 | -2.86% (inactive)
CCOc1cc(C(=O)N2CCc3cc(OC)c(OC)cc3C2)ccc1OC(F)F | -21.9% (inactive)
COc1ccc(-c2nn(-c3ccccc3)cc2C(=O)Nc2nccs2)cc1OC | 71.3% (active)
Cc1[nH]nc2c1C(c1ccc(Br)cc1)NC2=O (stereo unspecified) | -19.4% (inactive)

Structure (SMILES) | inhibition
N#Cc1ccc(C(c2nnnn2CCc2ccccc2)N2CCCCCC2)cc1 (stereo unspecified) | 19.8% (inactive)
Cc1ccc(C)c(S(=O)(=O)N2CCN(c3ncnc4sccc34)CC2)c1 | 65.3% (active)
COC(=O)C1=C(C)NC(=S)NC1c1ccc(OC)cc1 (stereo unspecified) | -22.6% (inactive)
CC(=O)c1c(C)[nH]c(C(=O)COC(=O)c2cccs2)c1C | 36% (inactive)
Cn1cnc2c1c(=O)n(Cc1c(Cl)cccc1Cl)c(=O)n2C | -4.09% (inactive)
O=C(Nc1ccccn1)C1CCN(S(=O)(=O)c2ccccc2)CC1 | 0.4% (inactive)
CC(=NNC(=O)c1ccc2nc[nH]c2c1)c1ccc(Br)cc1 | 51.9% (active)
O=S(=O)(c1cccs1)N1CCCc2nc(-c3ccc(Br)cc3)ccc21 | 58% (active)
CC(=O)Nc1ccc(NC(=O)CCN2C(=O)C3CC=CCC3C2=O)cc1 (stereo unspecified) | -7.1% (inactive)
CC(NC(=O)c1ccccc1)C(=O)OCC(=O)Nc1cccc(S(=O)(=O)N2CCCC2)c1 (stereo unspecified) | -4.21% (inactive)
O=C(NCCCc1ccccc1)C(=O)c1c[nH]c2ccccc12 | -6.38% (inactive)
O=C(Nc1ccon1)c1nc[nH]c1C(=O)NCc1ccccc1 | -5.83% (inactive)
O=C(Nc1ccc(S(=O)(=O)N2CCOCC2)cc1)C1CCN(S(=O)(=O)c2ccc(Cl)cc2)CC1 | 8.67% (inactive)
O=c1[nH]c(CSc2ncc(-c3ccc(F)cc3)n2Cc2ccco2)nc2ccccc12 | 67.8% (active)
CCCCn1nnnc1C(c1cc2ccccc2o1)N(C)Cc1ccc(Cl)c(Cl)c1 (stereo unspecified) | -19.1% (inactive)
Cc1cc(SCC(=O)c2ccccc2)nc(SCC(=O)c2ccccc2)n1 | 51.6% (active)
O=C(c1ccc(Cl)cc1)n1cnc2ccccc21 | -8.66% (inactive)
COC(=O)C(C)N(C#N)c1nc(C)nc(C)n1 (stereo unspecified) | -2.26% (inactive)
CCCCCCc1cc2cc(-c3nnc(-c4cccc(OC)c4)o3)c(=O)oc2cc1O | 15.5% (inactive)
O=C(N/N=C/c1ccccn1)c1cccc(NC(=O)c2ccc(Cl)cc2)c1 | 56.6% (active)
